Measured values: ChEMBL document CHEMBL1671645, “Pharmacokinetics and absorption of posaconazole oral suspension under various gastric conditions in healthy volunteers” (Antimicrob Agents Chemother, 2009)

What was measured:
[1] = Apparent volume of distribution in fasted healthy human at 400 mg administered as single dose suspension coadministered with acidic carbonated beverage; format: ADME, organism-based; conditions: in vivo, read-out: Vc/F
In short: (§1)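 This was a four-way crossover in 12 healthy subjects with 7–10 day washouts. Each took one fasting 400 mg oral suspension dose, with 12 oz ginger ale and/or esomeprazole 40 mg once each morning on days −2 to 1, with dosing on day 1. Plasma was sampled 0–168 h and measured by LC-MS/MS (LLOQ 5.00 ng/ml). Analysis was noncompartmental, with CL/F = dose/AUC_I and V/F = (CL/F)/K.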

Homo sapiens [2] = experiment: Toxicity in healthy human assessed as adverse events at 400 mg administered as single dose suspension coadministered with proton pump inhibitor; format: organism-based; parameters: scale not given: the % may be the effect or the level left; conditions: in vivo
In short: (§2)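 Healthy volunteers monitored for adverse events, vital signs, clinical laboratory values and 12-lead ECG. Adverse events tabulated by body system or organ class and severity and summarized by treatment across the crossover regimens.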

[3] = AUC in fasted healthy human at 400 mg administered as single dose suspension coadministered with acidic carbonated beverage; format: ADME, organism-based; conditions: plasma; in short: as §1
[4] = Cmax in fasted healthy human plasma at 400 mg administered as single dose suspension 5 mins before consumption of high fat meal; format: ADME, organism-based; parameters: dose 400 mg
In short: (§3)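 In a crossover of 12 healthy subjects, each took a single 400 mg oral suspension dose 5 min before, midway through (about 10 min into a 20-min meal), or 20 min after a high-fat meal of about 50 g fat. Plasma was drawn 0–168 h and measured by LC-MS/MS. Parameters are noncompartmental, with AUC to the last measurable time.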

[5] = Cmax in fasted healthy human plasma at 400 mg administered as single dose suspension coadministered with acidic carbonated beverage; format: ADME, organism-based; parameters: dose 400 mg; in short: as §1
[6] = Tmax in fasted healthy human at 400 mg administered as single dose suspension coadministered with proton pump inhibitor; format: ADME, organism-based; conditions: in vivo
In short: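 Single oral suspension dose in fasting healthy volunteers, alone, with 12 oz ginger ale, after esomeprazole 40 mg once each morning days −2 to 1, or both; four-way crossover, 7–10-day washout. EDTA plasma 0–168 h. LC-MS/MS (LLOQ 5.00 ng/ml). t1/2 = ln(2)/K from terminal log-linear regression; Tmax median.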

Homo sapiens [7] = experiment: Toxicity in healthy human assessed as asthenia at 200 mg QID, po administered as suspension for 7 days coadministered with nutritional supplement; format: organism-based; conditions: in vivo, 168 h; in short: as §2
[8] = Half life in fasted healthy human at 200 mg QID, po administered as suspension for 7 days; format: ADME, organism-based; conditions: in vivo
In short: (§4)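 Healthy volunteers given oral suspension (40 mg/ml) for 7 days, fasted or with nutritional supplement (Boost); four-way crossover, 14–21-day washout, nonfat snacks ≤800 cal/day allowed. On day 7 only the morning dose was given; plasma sampled predose to 168 h after it. LC-MS/MS (LLOQ 5.00 ng/ml). t1/2 = ln(2)/K from log-linear terminal slope; Tmax as median.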

[9] = Cmax in fasted healthy human plasma at 400 mg administered as single dose suspension after 20 mins after consumption of high fat meal; format: ADME, organism-based; parameters: dose 400 mg; in short: as §3
Homo sapiens [10] = experiment: Apparent total body clearance in healthy human at 400 mg BID, po administered as suspension for 7 days coadministered with nutritional supplement; format: ADME, organism-based; conditions: in vivo, 168 h
In short: (§5)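 Twelve healthy subjects took oral suspension for 7 days as 400 mg BID or 200 mg QID, either fasting or with a Boost-type nutritional supplement, in a crossover with 14–21 day washouts. Nonfat snacks of 800 cal/day or less were allowed. Plasma was sampled 0–168 h after the day-7 morning dose only and analysed by LC-MS/MS. AUC is AUC_τ, normalized to dose.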

Homo sapiens [11] = experiment: Toxicity in healthy human assessed as adverse events at 400 mg administered as single dose suspension coadministered with nutritional supplement and 4 mg loperamide as two 2 mg tablets; format: organism-based; conditions: in vivo; in short: as §2
Homo sapiens [12] = experiment: Toxicity in healthy human assessed as nausea at 400 mg administered as single dose suspension coadministered with nutritional supplement; format: organism-based; conditions: in vivo
In short: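 Three-way randomized crossover in 13 healthy volunteers with a 7- to 10-day washout. Each period was one 400-mg oral posaconazole suspension dose with a nutritional supplement. Metoclopramide 10 mg was given orally three times daily on the day before and the day of dosing; loperamide was a single 4 mg. Safety was assessed from adverse events, tabulated by body system and severity per treatment.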

[13] = Apparent total body clearance in fasted healthy human at 400 mg administered as single dose suspension coadministered with acidic carbonated beverage; format: ADME, organism-based; conditions: in vivo; in short: as §1
[14] = Half life in healthy human at 400 mg BID, po administered as suspension for 7 days coadministered with nutritional supplement; format: ADME, organism-based; conditions: in vivo; in short: as §4
[15] = Apparent volume of distribution in fasted healthy human at 400 mg administered as single dose suspension; format: ADME, organism-based; conditions: in vivo, read-out: Vc/F
Homo sapiens [16] = experiment: AUC in fasted healthy human at 200 mg QID, po administered as suspension for 7 days; format: ADME, organism-based, Plasma; conditions: in vivo, 168 h; in short: as §5
Homo sapiens [17] = experiment: AUC in healthy human at 200 mg QID, po administered as suspension for 7 days coadministered with nutritional supplement; format: ADME, organism-based, Plasma; conditions: in vivo, 168 h; in short: as §5
[18] = Tmax in healthy human at 200 mg QID, po administered as suspension for 7 days coadministered with nutritional supplement; format: ADME, organism-based; conditions: in vivo; in short: as §4
[19] = Apparent volume of distribution in fasted healthy human at 400 mg administered as single dose suspension 5 mins before consumption of high fat meal; format: ADME, organism-based; conditions: in vivo, read-out: Vc/F; in short: as §3
[20] = Apparent volume of distribution in healthy human at 400 mg administered as single dose suspension coadministered with nutritional supplement; format: ADME, organism-based; conditions: in vivo
In short: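 A three-way crossover in 13 healthy subjects gave one 400 mg oral suspension dose with a nutritional supplement, either alone, with metoclopramide 10 mg orally three times daily on the day before and the day of dosing, or with a single 4 mg dose of loperamide. Plasma was taken 0–168 h for LC-MS/MS. Analysis was noncompartmental.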

[21] = Cmax in healthy human plasma at 400 mg BID, po administered as suspension for 7 days coadministered with nutritional supplement; format: ADME, organism-based; parameters: dose 400 mg, route oral; in short: as §5
[22] = Cmax in fasted healthy human plasma at 400 mg administered as single dose suspension coadministered with acidic carbonated beverage and proton pump inhibitor; format: ADME, organism-based; parameters: dose 400 mg; in short: as §1
[23] = Tmax in fasted healthy human at 400 mg administered as single dose suspension 5 mins before consumption of high fat meal; format: ADME, organism-based; conditions: in vivo
In short: (§6)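 Single oral suspension dose in healthy volunteers while fasting, 5 min before, midway through (about 10 min into a 20-min meal), or 20 min after a high-fat meal (approx 50 g fat); four-way crossover, 7–10-day washout. Plasma 0–168 h by LC-MS/MS (LLOQ 5.00 ng/ml). t1/2 = ln(2)/K; Tmax median.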

[24] = Tmax in fasted healthy human at 200 mg QID, po administered as suspension for 7 days; format: ADME, organism-based; conditions: in vivo; in short: as §4
[25] = Cmax in fasted healthy human plasma at 400 mg administered as single dose suspension; format: ADME, organism-based; parameters: dose 400 mg
[26] = Tmax in fasted healthy human at 400 mg administered as single dose suspension after consumption of high fat meal; format: ADME, organism-based; conditions: in vivo; in short: as §6
Homo sapiens [27] = experiment: Toxicity in healthy human assessed as asthenia at 400 mg BID, po administered as suspension for 7 days coadministered with nutritional supplement; format: organism-based; conditions: in vivo, 168 h; in short: as §2
Homo sapiens [28] = experiment: Apparent total body clearance in fasted healthy human at 400 mg BID, po administered as suspension for 7 days; format: ADME, organism-based; conditions: in vivo, 168 h; in short: as §5

Which Vd/F [1] does the source give for `CC[C@@H]([C@H](C)O)n1ncn(-c2ccc(N3CCN(c4ccc(OC[C@@H]5CO[C@@](Cn6cncn6)(c6ccc(F)cc6F)C5)cc4)CC3)cc2)c1=O` [POSACONAZOLE] here?
The Vd/F was 1840 L.

And the Activity (Homo sapiens [2])?
Its Activity is 25%.

What about the AUC [3] of the same compound?
Its AUC is 9610 ng·h/mL.

What about the Cmax [4] of the same compound?
Its Cmax is 274 ng/mL.

What about the Cmax [5] of the same compound?
Its Cmax is 286 ng/mL.

And the Tmax [6]?
Its Tmax is 6 h.

And the Activity (Homo sapiens [7])?
Its Activity is 25%.

What about the half-life [8] of the same compound?
The half-life was 34.7 h.

What about the Cmax [9] of the same compound?
The Cmax was 544 ng/mL.

And the CL/F (Homo sapiens [10])?
The CL/F was 33.9 L/h.

What about the Activity (Homo sapiens [11]) of the same compound?
The Activity was 38%.

And the Activity (Homo sapiens [12])?
The Activity was 23%.

And the CL/F [13]?
Its CL/F is 870 mL/min.

What about the half-life [14] of the same compound?
The half-life was 29.5 h.

What about the Vd/F [15] of the same compound?
Its Vd/F is 3330 L.

What about the AUC (Homo sapiens [16]) of the same compound?
Its AUC is 132000 ng·h/mL.

What about the AUC (Homo sapiens [17]) of the same compound?
Its AUC is 112000 ng·h/mL.

What about the Tmax [18] of the same compound?
The Tmax was 4 h.

And the Vd/F [19]?
The Vd/F was 1900 L.

And the Vd/F [20]?
Its Vd/F is 1660 L.

What about the Cmax [21] of the same compound?
The Cmax was 1590 ng/mL.

And the Cmax [22]?
Its Cmax is 93.3 ng/mL.

And the Tmax [23]?
Its Tmax is 7 h.

What about the Tmax [24] of the same compound?
The Tmax was 4 h.

What about the Cmax [25] of the same compound?
The Cmax was 151 ng/mL.

What about the Tmax [26] of the same compound?
The Tmax was 6 h.

And the Activity (Homo sapiens [27])?
The Activity was 25%.

And the CL/F (Homo sapiens [28])?
The CL/F was 54.6 L/h.
